{
  "source": "paper PMC6474823",
  "about": "(Molecular cell, 2019)",
  "molecular_target": "Hck^3D V284C (Homo sapiens, UniProt P08631, V276C)",
  "sequence (P08631 81-526 V276C)": "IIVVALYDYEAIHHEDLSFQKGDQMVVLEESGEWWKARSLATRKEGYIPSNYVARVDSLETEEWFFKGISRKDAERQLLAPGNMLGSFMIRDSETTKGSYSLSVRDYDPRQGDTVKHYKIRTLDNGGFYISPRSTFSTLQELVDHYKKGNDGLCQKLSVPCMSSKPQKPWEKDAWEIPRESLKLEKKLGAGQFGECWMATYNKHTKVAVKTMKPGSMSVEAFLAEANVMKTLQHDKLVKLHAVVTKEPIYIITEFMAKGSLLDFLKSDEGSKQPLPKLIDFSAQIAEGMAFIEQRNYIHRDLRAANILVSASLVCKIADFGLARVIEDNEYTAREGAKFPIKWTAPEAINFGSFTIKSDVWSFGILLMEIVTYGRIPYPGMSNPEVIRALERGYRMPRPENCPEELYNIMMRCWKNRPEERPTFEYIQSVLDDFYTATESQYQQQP",
  "test": "Inhibitor IC50 determination, fluorescent SFK peptide kinase assay",
  "format": "biochemical",
  "details": "1 mM ATP",
  "how_it_was_run": "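Kinase concentrations were set in the linear range by prior titration: Src3D WT or V284C at 7.5 nM, Hck3D WT or V284C at 5 nM. Kinase was incubated 30 min with test compound (30 μM top, 3-fold serial dilutions, 10 points) and 1 mM ATP in HEPES pH 7.5 buffer with MgCl2, EGTA, BSA, vanadate and BME. Then 20 μM pyrene-labelled SFK peptide was added for 2 h. Fluorescence was read at ex 344/em 405 nm, in triplicate.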",
  "data": [
    {"smiles": "CNC(=O)C(C#N)=Cc1c(C#Cc2cc(NC(=O)c3cccc(C(F)(F)F)c3)ccc2C)c2cncnc2n1CCOC", "note": "[compound 3, (E)- and (Z)-N-(3-((6-(2-cyano-3-(methylamino)-3-oxoprop-1-en-1-yl)-7-(2-methoxyethyl)-7H-pyrrolo[2,3-d]pyrimidin-5-yl)ethynyl)-4-methylphenyl)-3-(trifluoromethyl)benzamide]", "values": [
      {"measurement": "inhibition of Hck V284C (IC50, Figure 4C)", "value": "potently inhibited"}
    ]}
  ]
}
